In ChEMBL document CHEMBL1165943, “Design and synthesis of new anticancer pyrimidines with multiple-kinase inhibitory effect” (Bioorg Med Chem, 2010):
The source made the active and inactive calls. The calls are words filed in the database; no cut-off is given here.

Tests used:
NCI-H322M = assay: Cytotoxicity against human NCI-H322M cells assessed as cell growth at 100 nM after 48 hrs by sulforhodamine B assay; format: functional; conditions: read-out: Activity
BT-549 = assay: Cytotoxicity against human BT549 cells assessed as cell growth at 0.001 uM after 48 hrs by sulforhodamine B assay; format: functional; conditions: BT-549, 48 h, read-out: Activity
In short: (§1)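 Cells grown in RPMI 1640 with 5% FBS and 2 mM L-glutamine, seeded at 5,000–40,000 cells/well by doubling time. Time-zero plates TCA-fixed after 24 h. Five concentrations (10-fold or half-log dilutions from DMSO stock) added; 48 h at 37 °C, 5% CO2. Cold TCA fixation (final 10%, 60 min, 4 °C), 0.4% SRB stain, dye solubilized in 10 mM trizma base, A515.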

OVCAR-8 = assay: Cytotoxicity against human OVCAR8 cells assessed as cell growth at 1 uM after 48 hrs by sulforhodamine B assay; format: functional; conditions: OVCAR-8, 48 h, read-out: Activity
MDA-MB-468 = assay: Cytotoxicity against human MDA-MB-468 cells assessed as cell growth at 0.01 uM after 48 hrs by sulforhodamine B assay; format: functional; conditions: MDA-MB-468, 48 h, read-out: Activity
NCI-H460 = assay: Growth inhibition of human NCI-H460 cells after 48 hrs by sulforhodamine B assay; format: functional, cell-based; conditions: NCI-H460, 48 h; for CC50: read-out: LC50 (the source's name)
In short: (§2)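 Cells grown in RPMI 1640 with 5% FBS and 2 mM L-glutamine, seeded at 5,000–40,000 cells/well according to doubling time. After 24 h, time-zero plates are TCA-fixed. Five concentrations (10-fold or ½log dilutions, DMSO stocks) are applied for 48 h at 37 °C, 5% CO₂. Cells are TCA-fixed, SRB-stained and read at 515 nm. IC₅₀ is taken from [(Ti−Tz)/(C−Tz)]×100 = 50.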

UACC-257 = assay: Cytotoxicity against human UACC257 cells assessed as cell growth at 1 uM after 48 hrs by sulforhodamine B assay; format: functional; conditions: UACC-257, 48 h, read-out: Activity
T47D [1] = assay: Cytotoxicity against human T47D cells assessed as cell growth at 1 uM after 48 hrs by sulforhodamine B assay; format: functional; conditions: read-out: Activity
HT-29 [2] = assay: Cytotoxicity against human HT-29 cells assessed as cell growth at 1 uM after 48 hrs by sulforhodamine B assay; format: functional; conditions: HT-29, 48 h, read-out: Activity
NCI-H23 = assay: Cytotoxicity against human NCI-H23 cells assessed as cell growth at 1 uM after 48 hrs by sulforhodamine B assay; format: functional; conditions: NCI-H23, 48 h, read-out: Activity
KM12 = assay: Growth inhibition of human KM12 cells after 48 hrs by sulforhodamine B assay; format: functional, cell-based; conditions: KM12, 48 h; for CC50: read-out: LC50 (the source's name); in short: as §2
EKVX = assay: Cytotoxicity against human EKVX cells assessed as cell growth at 10 uM after 48 hrs by sulforhodamine B assay; format: functional; conditions: read-out: Activity
SNB-75 [3] = assay: Cytotoxicity against human SNB75 cells assessed as cell growth at 0.01 uM after 48 hrs by sulforhodamine B assay; format: functional; conditions: SNB-75, 48 h, read-out: Activity
T47D [4] = assay: Cytotoxicity against human T47D cells assessed as cell growth at 10 uM after 48 hrs by sulforhodamine B assay; format: functional; conditions: read-out: Activity
HT-29 [5] = assay: Growth inhibition of human HT-29 cells after 48 hrs by sulforhodamine B assay; format: functional, cell-based; conditions: HT-29, 48 h; for CC50: read-out: LC50 (the source's name); in short: as §2
U-251 = assay: Cytotoxicity against human U251 cells assessed as cell growth at 0.01 uM after 48 hrs by sulforhodamine B assay; format: functional; conditions: U-251, 48 h, read-out: Activity
Malme-3M [6] = assay: Growth inhibition of human MALME-3M cells after 48 hrs by sulforhodamine B assay; format: functional, cell-based; in short: as §2
SNB-75 [7] = assay: Cytotoxicity against human SNB75 cells assessed as cell growth at 0.001 uM after 48 hrs by sulforhodamine B assay; format: functional; conditions: SNB-75, 48 h, read-out: Activity
A498 = assay: Cytotoxicity against human A498 cells assessed as cell growth at 0.001 uM after 48 hrs by sulforhodamine B assay; format: functional; conditions: A498, 48 h, read-out: Activity; in short: as §1
SK-MEL-2 = assay: Growth inhibition of human SK-MEL-2 cells after 48 hrs by sulforhodamine B assay; format: functional, cell-based; conditions: SK-MEL-2, 48 h; for CC50: read-out: LC50 (the source's name); in short: as §2
SN12C = assay: Cytotoxicity against human SN12C cells assessed as cell growth at 0.01 uM after 48 hrs by sulforhodamine B assay; format: functional; conditions: read-out: Activity
UACC-62 = assay: Cytotoxicity against human UACC62 cells assessed as cell growth at 0.001 uM after 48 hrs by sulforhodamine B assay; format: functional; conditions: UACC-62, 48 h, read-out: Activity
Malme-3M [8] = assay: Cytotoxicity against human MALME-3M cells assessed as cell growth at 100 nM after 48 hrs by sulforhodamine B assay; format: functional; conditions: read-out: Activity
MDA-MB-231 = assay: Cytotoxicity against human MDA-MB-231 cells assessed as cell growth at 0.001 uM after 48 hrs by sulforhodamine B assay; format: functional; conditions: MDA-MB-231, 48 h, read-out: Activity
OVCAR-4 = assay: Cytotoxicity against human OVCAR4 cells assessed as cell growth at 0.01 uM after 48 hrs by sulforhodamine B assay; format: functional; conditions: OVCAR-4, 48 h, read-out: Activity
CAKI-1 = assay: Growth inhibition of human Caki1 cells after 48 hrs by sulforhodamine B assay; format: functional, cell-based; conditions: CAKI-1, 48 h
In short: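 Five-dose SRB assay. Cells in RPMI 1640 with 5% FBS and 2 mM L-glutamine were seeded at 5,000–40,000 cells/well, with a TCA-fixed time-zero plate (Tz) taken at 24 h. Compound stocks were in DMSO, serially diluted 10-fold or ½-log to five concentrations, and incubated 48 h at 37 °C. Plates were stained with SRB and read at 515 nm. IC₅₀ was taken where [(Ti−Tz)/(C−Tz)]×100 = 50.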

COLO 205 [9] = assay: Cytotoxicity against human COLO205 cells assessed as cell growth at 0.01 uM after 48 hrs by sulforhodamine B assay; format: functional; conditions: COLO 205, 48 h, read-out: Activity; in short: as §1
COLO 205 [10] = assay: Cytotoxicity against human COLO205 cells assessed as cell growth at 0.001 uM after 48 hrs by sulforhodamine B assay; format: functional; conditions: COLO 205, 48 h, read-out: Activity; in short: as §1
OVCAR-5 = assay: Cytotoxicity against human OVCAR5 cells assessed as cell growth at 0.001 uM after 48 hrs by sulforhodamine B assay; format: functional; conditions: OVCAR-5, 48 h, read-out: Activity
TK-10 = assay: Cytotoxicity against human TK10 cells assessed as cell growth at 1 uM after 48 hrs by sulforhodamine B assay; format: functional; conditions: TK-10, 48 h, read-out: Activity

Compound `CC(=O)c1ccccc1-c1ccc(-c2ccnc(NC(=O)Nc3cc(N4CCOCC4)cc(C(F)(F)F)c3)n2)cn1` has a growth at 0.1 µM (NCI-H322M) of 99%, a growth at 0.001 µM (BT-549) of 101% and a growth at 1 µM (OVCAR-8) of 41%. For the same compound, the growth at 0.01 µM (MDA-MB-468) was 105%, the GI50 (NCI-H460) was over 100 µM and the IC50 (NCI-H460) was over 100 µM. For the same compound, the TGI (NCI-H460) was over 100 µM, the CC50 (NCI-H460) was over 100 µM and the growth at 1 µM (UACC-257) was 66%. The growth at 1 µM (T47D [1]) was 60%, the growth at 1 µM (HT-29 [2]) was 76% and the growth at 1 µM (NCI-H23) was 52%. The GI50 (KM12) was over 100 µM, the IC50 (KM12) was over 100 µM and the TGI (KM12) was over 100 µM. The CC50 (KM12) was over 100 µM, the growth at 10 µM (EKVX) was 74% and the growth at 0.01 µM (SNB-75 [3]) was 100%. For the same compound, the growth at 10 µM (T47D [4]) was 66%, the GI50 (HT-29 [5]) was over 100 µM and the IC50 (HT-29 [5]) was over 100 µM. For the same compound, the TGI (HT-29 [5]) was over 100 µM, the CC50 (HT-29 [5]) was over 100 µM and the growth at 0.01 µM (U-251) was 98%. For the same compound, the TGI (Malme-3M [6]; Homo sapiens, Malme-3M, 48 h) was over 100 µM, the CC50 (Malme-3M [6]; Homo sapiens, Malme-3M, 48 h, read-out: LC50 (the source's name)) was over 100 µM and the IC50 (Malme-3M [6]; malme-3m) was “Not Active”. For the same compound, the growth at 0.001 µM (SNB-75 [7]) was 88%, the growth at 0.001 µM (A498) was 85% and the GI50 (SK-MEL-2) was over 100 µM. It also gave an IC50 (SK-MEL-2) of 15.9 µM, a TGI (SK-MEL-2) of 75.5 µM and a CC50 (SK-MEL-2) of over 100 µM. It also gave a growth at 0.01 µM (SN12C) of 88%, a growth at 0.001 µM (UACC-62) of 94% and a growth at 0.1 µM (Malme-3M [8]) of 78%. The growth at 0.001 µM (MDA-MB-231) was 101%, the growth at 0.01 µM (OVCAR-4) was 108% and the GI50 (CAKI-1) was 6.89 µM. For the same compound, the IC50 (CAKI-1) was over 100 µM, the LC50 (lethal concentration 50%) (CAKI-1) was over 100 µM and the TGI (CAKI-1) was over 100 µM. The growth at 0.01 µM (COLO 205 [9]) was 114%, the growth at 0.001 µM (COLO 205 [10]) was 109% and the growth at 0.001 µM (OVCAR-5) was 94%. It also gave a growth at 1 µM (TK-10) of 32%.

With `CC(=O)Nc1cccc(-c2ccc(-c3ccnc(NC(=O)Nc4cc(C(F)(F)F)cc(C(F)(F)F)c4)n3)cn2)c1.Cl` the growth at 0.1 µM (NCI-H322M) was 69%, the growth at 0.001 µM (BT-549) was 100% and the growth at 1 µM (OVCAR-8) was -25%. It also gave a growth at 0.01 µM (MDA-MB-468) of 86%, a GI50 (NCI-H460) of 2.06 µM and an IC50 (NCI-H460) of 2.06 µM. The TGI (NCI-H460) was 7.07 µM, the CC50 (NCI-H460) was 59.7 µM and the growth at 1 µM (UACC-257) was -45%. The growth at 1 µM (T47D [1]) was -3%, the growth at 1 µM (HT-29 [2]) was -6% and the growth at 1 µM (NCI-H23) was -16%. For the same compound, the GI50 (KM12) was 2.59 µM, the IC50 (KM12) was 2.59 µM and the TGI (KM12) was 8.01 µM. The CC50 (KM12) was 27.9 µM, the growth at 10 µM (EKVX) was -7% and the growth at 0.01 µM (SNB-75 [3]) was 71%. For the same compound, the growth at 10 µM (T47D [4]) was -14%, the GI50 (HT-29 [5]) was 3 µM and the IC50 (HT-29 [5]) was 3 µM. The TGI (HT-29 [5]) was 8.74 µM, the CC50 (HT-29 [5]) was 57.6 µM and the growth at 0.01 µM (U-251) was 90%. For the same compound, the LC50 (Malme-3M [6]) was “inactive”, the GI50 (Malme-3M [6]; Homo sapiens, Malme-3M, 48 h) was 2.01 µM and the TGI (Malme-3M [6]; Homo sapiens, Malme-3M, 48 h) was 4.48 µM. The IC50 (Malme-3M [6]; Homo sapiens, Malme-3M, 48 h, read-out: IC50) was 2.01 µM, the growth at 0.001 µM (SNB-75 [7]) was 57% and the growth at 0.001 µM (A498) was 95%. For the same compound, the GI50 (SK-MEL-2) was 5.65 µM, the IC50 (SK-MEL-2) was 5.65 µM and the TGI (SK-MEL-2) was 19.8 µM. For the same compound, the CC50 (SK-MEL-2) was 52.4 µM, the growth at 0.01 µM (SN12C) was 96% and the growth at 0.001 µM (UACC-62) was 93%. For the same compound, the growth at 0.1 µM (Malme-3M [8]) was 93%, the growth at 0.001 µM (MDA-MB-231) was 102% and the growth at 0.01 µM (OVCAR-4) was 78%. For the same compound, the GI50 (CAKI-1) was 2.37 µM, the IC50 (CAKI-1) was 2.37 µM and the LC50 (lethal concentration 50%) (CAKI-1) was over 100 µM. The TGI (CAKI-1) was 8.34 µM, the growth at 0.01 µM (COLO 205 [9]) was 100% and the growth at 0.001 µM (COLO 205 [10]) was 103%. For the same compound, the growth at 0.001 µM (OVCAR-5) was 97% and the growth at 1 µM (TK-10) was 80%.
